The source made the active and inactive calls.

Assay [1] addresses T1, Adenosine receptor A2a (Homo sapiens, UniProt P29274). The experiment in a line: Displacement of [3H]2-[p-(2-carboxyethyl)phenyl-ethylamino]-5'-N-ethylcarboxamido-adenosine from human A2aAR expressed in HEK293 cells after 60 mins by scintillation counting analysis. The format is cell-based. For orientation: Displacement assays read how much labelled ligand stays bound in the presence of the test substance.

The target in assay [2] is T2, Adenosine receptor A1 (Homo sapiens) (UniProt P30542).
T2 sequence (whole entry): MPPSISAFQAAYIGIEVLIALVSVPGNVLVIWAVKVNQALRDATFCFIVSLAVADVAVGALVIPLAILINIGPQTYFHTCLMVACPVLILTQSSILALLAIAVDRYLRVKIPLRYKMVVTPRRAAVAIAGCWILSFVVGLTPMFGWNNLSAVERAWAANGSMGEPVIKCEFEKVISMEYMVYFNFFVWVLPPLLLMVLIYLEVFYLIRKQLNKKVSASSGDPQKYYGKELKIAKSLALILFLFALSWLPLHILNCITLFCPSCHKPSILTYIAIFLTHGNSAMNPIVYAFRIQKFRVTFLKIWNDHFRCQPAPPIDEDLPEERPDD
Briefly: Displacement of [3H]N6-R-phenylisopropyladenosine from human A1AR expressed in CHO cells at 10 uM after 60 mins by scintillation counting analysis. The format is cell-based. The gist of the method:
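Membranes from CHO cells stably expressing hA1AR, labelled with agonist [3H]N6-R-phenylisopropyladenosine. […] Compound stocks kept in DMSO at −80 °C; n = 3-4.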

For assay [3], the target named is T3, Adenosine receptor A3 (Homo sapiens, UniProt P0DMS8).
T3 sequence (P0DMS8 whole entry): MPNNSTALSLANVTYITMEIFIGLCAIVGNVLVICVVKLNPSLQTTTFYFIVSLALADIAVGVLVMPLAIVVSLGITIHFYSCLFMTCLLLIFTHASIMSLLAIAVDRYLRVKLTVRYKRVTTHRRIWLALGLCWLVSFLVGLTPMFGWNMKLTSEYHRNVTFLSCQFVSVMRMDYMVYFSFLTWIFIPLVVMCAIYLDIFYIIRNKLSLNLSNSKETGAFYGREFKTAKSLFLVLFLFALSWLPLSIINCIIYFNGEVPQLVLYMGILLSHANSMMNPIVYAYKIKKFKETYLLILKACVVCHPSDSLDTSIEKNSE
Briefly: Displacement of [125I]N6-(4-amino-3-iodobenzyl)adenosine-5'-N-methyluronamide from human A3AR expressed in CHO cells after 60 mins by scintillation counting analysis. It is filed as cell-based.

Assay [4] has as its target T1, Adenosine receptor A2a. Briefly: Displacement of [3H]2-[p-(2-carboxyethyl)phenyl-ethylamino]-5'-N-ethylcarboxamido-adenosine from human A2aAR expressed in HEK293 cells at 10 uM after 60 mins by scintillation counting analysis. It is filed as cell-based.
The next assay has as its system Mus musculus. The experiment in a line: Reversal of pain in po dosed mouse chronic constriction injury model assessed as paw withdrawal threshold administered 7 days post injury measured after 1 hr. It is filed as functional, organism-based. An outline of the steps: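 Mouse chronic constriction injury model of neuropathic pain; compound given orally (po); mechanoallodynia read out as paw withdrawal threshold followed over time after dosing.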

The target in a further assay is T4, Adenosine receptor A1 (Homo sapiens, UniProt P30542).
T4 sequence (P30542 whole entry): T2 sequence (whole entry)
The experiment in a line: Displacement of [3H]N6-R-phenylisopropyladenosine from human A1AR expressed in CHO cells after 60 mins by scintillation counting analysis. The format is cell-based.

In assay [5] the target is T3, Adenosine receptor A3. Briefly: Binding affinity to human A3AR.

T1 sequence (P29274 whole entry): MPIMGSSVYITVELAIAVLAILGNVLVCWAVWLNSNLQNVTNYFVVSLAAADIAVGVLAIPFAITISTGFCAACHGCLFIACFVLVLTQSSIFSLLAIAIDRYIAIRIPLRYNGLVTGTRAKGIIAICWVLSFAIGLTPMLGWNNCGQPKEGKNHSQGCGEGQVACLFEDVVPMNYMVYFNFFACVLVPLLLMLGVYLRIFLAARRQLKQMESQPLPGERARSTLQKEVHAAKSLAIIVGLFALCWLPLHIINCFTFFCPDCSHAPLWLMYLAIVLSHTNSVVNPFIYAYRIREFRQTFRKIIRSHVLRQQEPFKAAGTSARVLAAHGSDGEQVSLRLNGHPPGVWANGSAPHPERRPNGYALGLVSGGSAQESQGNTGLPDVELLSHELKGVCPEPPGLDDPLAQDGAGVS

On to `CNC(=O)[C@@]12C[C@@H]1[C@@H](n1cnc3c(N)nc(C#Cc4ccccc4)nc31)[C@H](O)[C@@H]2O`, for which the Ki (usually the equilibrium dissociation constant of an inhibitor or competing ligand from its target) at Adenosine receptor A2a [1] stood at 1.2 µM; on Adenosine receptor A3 [3] it was 0.00151 µM. In addition, the inhibition (as a rule, the share of the control response that was lost under treatment) in assay [2] turned out to be 28%.

For `CNC(=O)[C@@]12C[C@@H]1[C@@H](n1cnc3c(N[C@@H]4C[C@H]4c4ccc(F)c(F)c4)nc(C#Cc4ccccc4)nc31)[C@H](O)[C@@H]2O`, the inhibition worked out at 0% at Adenosine receptor A2a [4] and 11% in assay [2]. The same compound gave a Ki at Adenosine receptor A3 [3] of 0.0169 µM.

`CNC(=O)[C@@]12C[C@@H]1[C@@H](n1cnc3c(N[C@H]4C[C@@H]4c4ccc(F)c(F)c4)nc(C#Cc4ccccc4)nc31)[C@H](O)[C@@H]2O`: the values for the inhibition (on Adenosine receptor A2a [4]; in assay [2]) were 0% and 16%, respectively. This compound also came in with a Ki at Adenosine receptor A3 [3] of 0.00455 µM.

In the case of `CNC(=O)[C@@]12C[C@@H]1[C@@H](n1cnc3c(N[C@@H]4C[C@H]4c4ccc(F)c(F)c4)nc(C#Cc4ccccn4)nc31)[C@H](O)[C@@H]2O`, the inhibition at Adenosine receptor A2a [4] worked out at 25%; in assay [2], 19%. Besides, the outcome in the assay on Mus musculus was Active.

Turning to `CNC(=O)[C@@]12C[C@@H]1[C@@H](n1cnc3c(N[C@H]4C[C@@H]4c4ccc(F)c(F)c4)nc(C#Cc4ccccn4)nc31)[C@H](O)[C@@H]2O`, the inhibition on Adenosine receptor A2a [4] turned out to be 41%; in assay [2], 26%.

The compound `OC[C@H]1O[C@@H](n2cnc3c(NC4CC4c4ccccc4)nc(C#Cc4ccccc4)nc32)[C@H](O)[C@@H]1O` (mixture of isomers) yielded a Ki at Adenosine receptor A1 of 0.124 µM.

For `O=[N+]([O-])c1cccc(C2CC2Nc2nc(C#Cc3ccccc3)nc3c2ncn3[C@@H]2O[C@H](CO)[C@@H](O)[C@H]2O)c1` (mixture of isomers), the Ki on Adenosine receptor A3 [5] is 0.0112 µM.

For the compound `CNC(=O)[C@@]12C[C@@H]1[C@@H](n1cnc3c(NC4CC4c4ccc(F)c(F)c4)nc(C#Cc4ccccc4)nc31)[C@H](O)[C@@H]2O` (mixture of isomers), the results for the inhibition (on Adenosine receptor A2a [4]; in assay [2]) were 6% and 11%, respectively.

Consider `CNC(=O)[C@@]12C[C@@H]1[C@@H](n1cnc3c(NC4CC4c4cccc(Br)c4)nc(C#Cc4ccccc4)nc31)[C@H](O)[C@@H]2O` (mixture of isomers), for which the figures for the inhibition (at Adenosine receptor A2a [4]; in assay [2]) were 32% and 17%, respectively.

Turning to `CNC(=O)[C@@]12C[C@@H]1[C@@H](n1cnc3c(NC4CC4c4cccc(C)c4)nc(C#Cc4ccccc4)nc31)[C@H](O)[C@@H]2O` (mixture of isomers), the inhibition at Adenosine receptor A2a [4] was 53%; in assay [2] it was 8%.

In the case of `CNC(=O)[C@@]12C[C@@H]1[C@@H](n1cnc3c(NC4CC4c4cccc(Cl)c4)nc(C#Cc4ccccc4)nc31)[C@H](O)[C@@H]2O` (mixture of isomers), the inhibition was 39% on Adenosine receptor A2a [4] and 6% in assay [2].

`CNC(=O)[C@@]12C[C@@H]1[C@@H](n1cnc3c(NC4CC4c4cccc(F)c4)nc(C#Cc4ccccc4)nc31)[C@H](O)[C@@H]2O` (mixture of isomers): the inhibition on Adenosine receptor A2a [4] is 0%; in assay [2] it was 18%.

On to `CNC(=O)[C@@]12C[C@@H]1[C@@H](n1cnc3c(NC4CC4c4ccccc4)nc(C#Cc4ccccc4)nc31)[C@H](O)[C@@H]2O` (mixture of isomers), for which the inhibition at Adenosine receptor A2a [4] was 43%; in assay [2] it was 2%.
